In ChEMBL document CHEMBL4689842, “EUbOPEN Chemogenomics Library wave 1” (2021):

Test system: Fibroblast
Test: Multiplex assay against human fibroblast
Assay type: toxicity, cell-based
How it was run: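 At seeding, live cells were stained with Hoechst33342, BioTracker Green Microtubule Cytoskeleton Dye, MitoTracker Red and Annexin V Alexa Fluor 680. After compound addition they were imaged on a CQ1 microscope at 37°C and 5% CO2, and CellPathfinder machine-learning gating sorted them into Hoechst high-intensity objects or normal cells, with normal cells further split into healthy, pyknosed or fragmented nuclei and pyknosed cells into mitotic or apoptotic. Tubulin, mitochondrial-mass and membrane-permeability phenotypes are given as per cents of cells with healthy nuclei.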

[1] = 12 h, 1 µM, compound concentration 1 uM, replicate 1
[2] = 12 h, 1 µM, compound concentration 1 uM, replicate 2
[3] = 12 h, 10 µM, compound concentration 10 uM, replicate 1
[4] = 12 h, 10 µM, compound concentration 10 uM, replicate 2
[5] = 24 h, 1 µM, compound concentration 1 uM, replicate 1
[6] = 24 h, 1 µM, compound concentration 1 uM, replicate 2
[7] = 24 h, 10 µM, compound concentration 10 uM, replicate 1
[8] = 24 h, 10 µM, compound concentration 10 uM, replicate 2
[9] = 48 h, 1 µM, compound concentration 1 uM, replicate 1
[10] = 48 h, 1 µM, compound concentration 1 uM, replicate 2
[11] = 48 h, 10 µM, compound concentration 10 uM, replicate 1
[12] = 48 h, 10 µM, compound concentration 10 uM, replicate 2

O=C(Nc1ccc(-c2ccnc(Nc3ccc(N4CCOCC4)cc3)n2)cc1)[C@@H]1CCCN1
Population Apoptotic (%) [1]: 58%
Population Fragmented Nuclei (%) [1]: 25%
Population Healthy Nuclei (%) [1]: 41%
Population Hoechst High Intensity Objects (%) [1]: 13%
Population Membrane Permeable-Phenotype (%) [1]: 36%
Population Mitochondria Different-Phenotype (%) [1]: 11%
Population Mitotic Cells (%) [1]: 41%
Population Normal (%) [1]: 87%
Population Pyknosed Nuclei (%) [1]: 33%
Population Tubulin-Different-Phenotype (%) [1]: 47%
Total Cell Count [1]: 100
Population Apoptotic (%) [2]: 33%
Population Fragmented Nuclei (%) [2]: 13%
Population Healthy Nuclei (%) [2]: 76%
Population Hoechst High Intensity Objects (%) [2]: 7%
Population Membrane Permeable-Phenotype (%) [2]: 4%
Population Mitochondria Different-Phenotype (%) [2]: 10%
Population Mitotic Cells (%) [2]: 66%
Population Normal (%) [2]: 92%
Population Pyknosed Nuclei (%) [2]: 10%
Population Tubulin-Different-Phenotype (%) [2]: 10%
Total Cell Count [2]: 65
Population Apoptotic (%) [3]: 39%
Population Fragmented Nuclei (%) [3]: 35%
Population Healthy Nuclei (%) [3]: 30%
Population Hoechst High Intensity Objects (%) [3]: 13%
Population Membrane Permeable-Phenotype (%) [3]: 28%
Population Mitochondria Different-Phenotype (%) [3]: 25%
Population Mitotic Cells (%) [3]: 60%
Population Normal (%) [3]: 86%
Population Pyknosed Nuclei (%) [3]: 33%
Population Tubulin-Different-Phenotype (%) [3]: 74%
Total Cell Count [3]: 146
Population Apoptotic (%) [4]: 77%
Population Fragmented Nuclei (%) [4]: 7%
Population Healthy Nuclei (%) [4]: 77%
Population Hoechst High Intensity Objects (%) [4]: 5%
Population Membrane Permeable-Phenotype (%) [4]: 8%
Population Mitochondria Different-Phenotype (%) [4]: 28%
Population Mitotic Cells (%) [4]: 22%
Population Normal (%) [4]: 94%
Population Pyknosed Nuclei (%) [4]: 14%
Population Tubulin-Different-Phenotype (%) [4]: 44%
Total Cell Count [4]: 65
Population Apoptotic (%) [5]: 52%
Population Fragmented Nuclei (%) [5]: 24%
Population Healthy Nuclei (%) [5]: 52%
Population Hoechst High Intensity Objects (%) [5]: 9%
Population Membrane Permeable-Phenotype (%) [5]: 22%
Population Mitochondria Different-Phenotype (%) [5]: 6%
Population Mitotic Cells (%) [5]: 47%
Population Normal (%) [5]: 91%
Population Pyknosed Nuclei (%) [5]: 23%
Population Tubulin-Different-Phenotype (%) [5]: 35%
Total Cell Count [5]: 100
Population Apoptotic (%) [6]: 60%
Population Fragmented Nuclei (%) [6]: 7%
Population Healthy Nuclei (%) [6]: 85%
Population Hoechst High Intensity Objects (%) [6]: 6%
Population Membrane Permeable-Phenotype (%) [6]: 3%
Population Mitochondria Different-Phenotype (%) [6]: 19%
Population Mitotic Cells (%) [6]: 40%
Population Normal (%) [6]: 93%
Population Pyknosed Nuclei (%) [6]: 7%
Population Tubulin-Different-Phenotype (%) [6]: 10%
Total Cell Count [6]: 63
Population Apoptotic (%) [7]: 57%
Population Fragmented Nuclei (%) [7]: 37%
Population Healthy Nuclei (%) [7]: 48%
Population Hoechst High Intensity Objects (%) [7]: 12%
Population Membrane Permeable-Phenotype (%) [7]: 16%
Population Mitochondria Different-Phenotype (%) [7]: 21%
Population Mitotic Cells (%) [7]: 42%
Population Normal (%) [7]: 87%
Population Pyknosed Nuclei (%) [7]: 13%
Population Tubulin-Different-Phenotype (%) [7]: 74%
Total Cell Count [7]: 156
Population Apoptotic (%) [8]: 58%
Population Fragmented Nuclei (%) [8]: 18%
Population Healthy Nuclei (%) [8]: 64%
Population Hoechst High Intensity Objects (%) [8]: 1%
Population Membrane Permeable-Phenotype (%) [8]: 13%
Population Mitochondria Different-Phenotype (%) [8]: 17%
Population Mitotic Cells (%) [8]: 41%
Population Normal (%) [8]: 98%
Population Pyknosed Nuclei (%) [8]: 17%
Population Tubulin-Different-Phenotype (%) [8]: 22%
Total Cell Count [8]: 72
Population Apoptotic (%) [9]: 60%
Population Fragmented Nuclei (%) [9]: 29%
Population Healthy Nuclei (%) [9]: 60%
Population Hoechst High Intensity Objects (%) [9]: 9%
Population Membrane Permeable-Phenotype (%) [9]: 26%
Population Mitochondria Different-Phenotype (%) [9]: 4%
Population Mitotic Cells (%) [9]: 40%
Population Normal (%) [9]: 90%
Population Pyknosed Nuclei (%) [9]: 9%
Population Tubulin-Different-Phenotype (%) [9]: 27%
Total Cell Count [9]: 111
Population Apoptotic (%) [10]: 50%
Population Fragmented Nuclei (%) [10]: 18%
Population Healthy Nuclei (%) [10]: 76%
Population Membrane Permeable-Phenotype (%) [10]: 18%
Population Mitotic Cells (%) [10]: 50%
Population Pyknosed Nuclei (%) [10]: 4%
Population Tubulin-Different-Phenotype (%) [10]: 30%
Total Cell Count [10]: 101
Population Apoptotic (%) [11]: 83%
Population Fragmented Nuclei (%) [11]: 44%
Population Healthy Nuclei (%) [11]: 50%
Population Hoechst High Intensity Objects (%) [11]: 22%
Population Membrane Permeable-Phenotype (%) [11]: 15%
Population Mitochondria Different-Phenotype (%) [11]: 2%
Population Mitotic Cells (%) [11]: 16%
Population Normal (%) [11]: 77%
Population Pyknosed Nuclei (%) [11]: 4%
Population Tubulin-Different-Phenotype (%) [11]: 61%
Total Cell Count [11]: 179
Population Apoptotic (%) [12]: 33%
Population Fragmented Nuclei (%) [12]: 32%
Population Healthy Nuclei (%) [12]: 64%
Population Hoechst High Intensity Objects (%) [12]: 6%
Population Membrane Permeable-Phenotype (%) [12]: 20%
Population Mitochondria Different-Phenotype (%) [12]: 3%
Population Mitotic Cells (%) [12]: 66%
Population Normal (%) [12]: 93%
Population Pyknosed Nuclei (%) [12]: 3%
Population Tubulin-Different-Phenotype (%) [12]: 53%
Total Cell Count [12]: 99

CCc1cccc(CC)c1NC(=O)c1nn(C)c2c1CCc1cnc(Nc3ccc(N4CCN(C)CC4)cc3OC)nc1-2
Population Apoptotic (%) [1]: 45%
Population Fragmented Nuclei (%) [1]: 17%
Population Healthy Nuclei (%) [1]: 47%
Population Hoechst High Intensity Objects (%) [1]: 9%
Population Membrane Permeable-Phenotype (%) [1]: 8%
Population Mitochondria Different-Phenotype (%) [1]: 72%
Population Mitotic Cells (%) [1]: 54%
Population Normal (%) [1]: 90%
Population Pyknosed Nuclei (%) [1]: 34%
Population Tubulin-Different-Phenotype (%) [1]: 75%
Total Cell Count [1]: 142
Population Apoptotic (%) [2]: 50%
Population Fragmented Nuclei (%) [2]: 54%
Population Healthy Nuclei (%) [2]: 18%
Population Hoechst High Intensity Objects (%) [2]: 25%
Population Membrane Permeable-Phenotype (%) [2]: 0%
Population Mitochondria Different-Phenotype (%) [2]: 75%
Population Mitotic Cells (%) [2]: 50%
Population Normal (%) [2]: 74%
Population Pyknosed Nuclei (%) [2]: 27%
Total Cell Count [2]: 59
Population Apoptotic (%) [3]: 71%
Population Fragmented Nuclei (%) [3]: 32%
Population Healthy Nuclei (%) [3]: 46%
Population Hoechst High Intensity Objects (%) [3]: 11%
Population Membrane Permeable-Phenotype (%) [3]: 2%
Population Mitochondria Different-Phenotype (%) [3]: 11%
Population Mitotic Cells (%) [3]: 28%
Population Normal (%) [3]: 88%
Population Pyknosed Nuclei (%) [3]: 20%
Population Tubulin-Different-Phenotype (%) [3]: 18%
Total Cell Count [3]: 213
Population Apoptotic (%) [4]: 20%
Population Fragmented Nuclei (%) [4]: 51%
Population Healthy Nuclei (%) [4]: 40%
Population Hoechst High Intensity Objects (%) [4]: 21%
Population Membrane Permeable-Phenotype (%) [4]: 3%
Population Mitochondria Different-Phenotype (%) [4]: 30%
Population Mitotic Cells (%) [4]: 80%
Population Normal (%) [4]: 78%
Population Pyknosed Nuclei (%) [4]: 7%
Population Tubulin-Different-Phenotype (%) [4]: 23%
Total Cell Count [4]: 82
Population Apoptotic (%) [5]: 80%
Population Fragmented Nuclei (%) [5]: 25%
Population Healthy Nuclei (%) [5]: 29%
Population Hoechst High Intensity Objects (%) [5]: 10%
Population Membrane Permeable-Phenotype (%) [5]: 2%
Population Mitochondria Different-Phenotype (%) [5]: 89%
Population Mitotic Cells (%) [5]: 19%
Population Normal (%) [5]: 89%
Population Pyknosed Nuclei (%) [5]: 44%
Population Tubulin-Different-Phenotype (%) [5]: 78%
Total Cell Count [5]: 140
Population Apoptotic (%) [6]: 100%
Population Fragmented Nuclei (%) [6]: 61%
Population Healthy Nuclei (%) [6]: 11%
Population Hoechst High Intensity Objects (%) [6]: 30%
Population Membrane Permeable-Phenotype (%) [6]: 0%
Population Mitochondria Different-Phenotype (%) [6]: 100%
Population Mitotic Cells (%) [6]: 0%
Population Normal (%) [6]: 69%
Population Pyknosed Nuclei (%) [6]: 27%
Population Tubulin-Different-Phenotype (%) [6]: 100%
Total Cell Count [6]: 63
Population Apoptotic (%) [7]: 72%
Population Fragmented Nuclei (%) [7]: 37%
Population Healthy Nuclei (%) [7]: 46%
Population Hoechst High Intensity Objects (%) [7]: 13%
Population Membrane Permeable-Phenotype (%) [7]: 4%
Population Mitochondria Different-Phenotype (%) [7]: 11%
Population Mitotic Cells (%) [7]: 27%
Population Normal (%) [7]: 86%
Population Pyknosed Nuclei (%) [7]: 16%
Total Cell Count [7]: 262
Population Apoptotic (%) [8]: 66%
Population Fragmented Nuclei (%) [8]: 60%
Population Healthy Nuclei (%) [8]: 35%
Population Hoechst High Intensity Objects (%) [8]: 20%
Population Membrane Permeable-Phenotype (%) [8]: 6%
Population Mitochondria Different-Phenotype (%) [8]: 10%
Population Mitotic Cells (%) [8]: 33%
Population Normal (%) [8]: 80%
Population Pyknosed Nuclei (%) [8]: 3%
Population Tubulin-Different-Phenotype (%) [8]: 16%
Total Cell Count [8]: 105
